From ChEMBL document CHEMBL4513216, “Probing the Open Global Health Chemical Diversity Library for Multistage-Active Starting Points for Next-Generation Antimalarials” (ACS Infect Dis, 2020)

Assay: Toxicity liver stage against HepG2, at 10uM
Type: cell-based
Parameters: test concentration 10 uM, cell line HepG2-A16-CD81EGFP
Conditions: human, HepG2-A16-CD81EGFP cells; read-out: INHIBITION
Outline: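 Uninfected HepG2-A16-CD81EGFP cells, 3 × 10^3 per well, 1536-well, plated on prespotted compound at 10 μM final, parasite-free screening media added to match infected plates; puromycin 10 μM positive, DMSO 0.5% negative; run in parallel with 48 h PbLuc assay at 37 °C, 5% CO2; viability by CellTiter-Glo luminescence, normalized to controls.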

Row | SMILES | cytotoxicity at 10 µM
1 | CCOC(=O)N1CCN(C(=O)CCn2cccc2)CC1 | 5.62%
2 | COc1ccc2c(c1)c(C(=O)Nc1nnn[nH]1)cn2C | -1.33%
3 | CCCS(=O)(=O)NCCn1ccc(-c2cccs2)n1 | 5.55%
4 | CC(=O)NCC(=O)N1CCc2c(CN(C)C)nn(C(C)C)c2C1 | -4.94%
5 | O=C(c1ccc[nH]1)N1CC2(CCN(c3nccs3)C2)C1 | 5.68%
6 | Cc1cc(C(=O)N2C[C@@H]3CN(S(C)(=O)=O)CCO[C@@H]3C2)c(C)o1 | -3.49%
7 | CC1c2ncc(Cn3cncn3)n2CCN1C(=O)Cc1cccs1 (stereo not given) | 7.89%
8 | O=C1NC(c2ccccc2)=N[C@@]12CC[C@@H]1CN(Cc3ccncc3)C[C@@H]12 | 11.9%
9 | CCC(C)[C@H](NC(=O)c1cc(Br)ccc1-n1cnnn1)C(=O)OC (stereo not given in full) | 2.58%
10 | Cn1cccc1C(CNC(=O)c1ccc(F)cc1F)N1CCCCCC1 (stereo not given) | 2.19%
11 | CC(C)NC(=O)c1ccn(COc2c(Cl)cccc2Cl)n1 | 7.44%
12 | Cc1cccc2c1ccn2CC(=O)O | 9.49%
13 | Cc1cccc(C(=O)Nc2c(C(=O)N(C)C)nn(C)c2C)c1 | 7.58%
14 | Cc1ccc(C(=O)Nc2c(C(=O)N(C)C)nn(C)c2C)cc1C | 11.8%
15 | Cc1ccc(C2(C(=O)NCCCn3cccn3)CCOCC2)cc1 | 9.73%
16 | CCCNc1cc(C(=O)N2CCOCC2)nc(C)n1 | 10.8%
17 | Cc1cc(Nc2ccc(F)cn2)cc(C2CCCN2)n1 (stereo not given) | 0.0453%
18 | Cc1cc2ccccc2n1CCC(=O)N1CCN(C)CC1C(N)=O (stereo not given) | -1.04%
19 | COc1cc(CCC(=O)N2CCC(c3cc4ncc(C)nc4[nH]3)C2)on1 (stereo not given) | 1.92%
20 | Cc1ccc(CN2CCCC(c3cnccn3)C2)s1 (stereo not given) | 2.46%
21 | Cc1cc(C)nc(N2CCCC2c2[nH]ncc2C(=O)N(C)C)n1 (stereo not given) | -1.51%
22 | Cc1noc(-c2c[nH]nc2C2CCCN2C(=O)c2ccccc2)c1C (stereo not given) | -8.77%

Row | SMILES | cytotoxicity at 10 µM
23 | Cc1cncc(C2CCCN2CC(N)=O)n1 (stereo not given) | -5.3%
24 | CC(=O)N1CCC(C)(c2cc[nH]n2)CC1 | -4.07%
25 | Nc1nc(C2CCN(C(=O)c3cscn3)CC2)cs1 | 3.32%
26 | CCC1COCCN1C(=O)CNC(=O)c1ccsc1 (stereo not given) | 4.53%
27 | Cc1n[nH]cc1CNCC1(c2ccccc2Cl)CCOCC1 | 8.16%
28 | CC(C)CN1CCC(NC(=O)N(C)Cc2csc3ccccc23)CC1 | -52.9%
29 | COCCOc1ncccc1C(=O)N(C)c1ccc(OC)nc1 | -44.4%
30 | CCN1CCN(C2CCN(Cc3ccc(Cl)s3)CC2)C1=O | 13.1%
31 | CCCN(C(=O)c1ccc(-n2ccnn2)cc1)c1cccnc1 | 13.8%
32 | Cc1csc(C2CCCCN2C(=O)c2cnn3ccc(C)nc23)n1 (stereo not given) | -5.85%
33 | CCNC(=O)CCS(=O)(=O)Cc1ccn(-c2cccc(F)c2)n1 | 11.1%
34 | Cc1nccn1C1CCCN(C(=O)CCc2nc(C(C)C)no2)C1 (stereo not given) | -6.27%
35 | CC(=O)Nc1cccc(CN2CCCC2C(=O)Nc2nccs2)c1 (stereo not given) | 6.12%
36 | Cc1cc(C)n(-c2cncc(NCCNC(=O)C(C)(C)C)n2)n1 | 1.36%
37 | Cc1ncsc1CN(C)Cc1cc2c(cc1OC(F)F)OCO2 | 6.22%
38 | CC(NCc1cc2cc(F)ccc2o1)c1nnc2n1CCCC2 (stereo not given) | -7.93%
39 | Cc1n[nH]c(C2CN(CC(=O)NCCc3ccc(F)cc3)CCO2)n1 (stereo not given) | -8.13%
40 | Fc1ccc2c(C3=CCN(Cc4nnc(C5CCC5)o4)CC3)c[nH]c2c1 | -0.302%
41 | COc1ccccc1OCCC(=O)NC1CCc2nc(C)cn2C1 (stereo not given) | -7.05%
42 | CC(C)n1cc(CN2CCCN(C(=O)c3cccn3C)CC2)cn1 | 1.51%
43 | c1csc(-c2noc(CN3CCc4c(ncn4C4CC4)C3)n2)c1 | 5.93%
44 | Cc1cc(S(=O)(=O)N(C)CC(N)=O)ccc1Br | 15%

Row | SMILES | cytotoxicity at 10 µM
45 | CC(=O)NS(=O)(=O)c1ccc(F)cc1C(F)(F)F | 1.25%
46 | CC(C)N(CCS(C)(=O)=O)Cc1csc(Cc2ccc(Cl)cc2)n1 | -40.6%
47 | Cn1nc(Br)c2c(NCCNc3ncccn3)ncnc21 | 11.3%
48 | CCC(C)n1cnc(S(=O)(=O)N(C)c2cccnc2N(C)C)c1 (stereo not given) | -3.08%
49 | CCc1nsc(N2CCCN(C(=O)c3ccc(CC)o3)CC2)n1 | 7.76%
50 | Cc1cnn(C2CN(Cc3nnc(Cc4ccccc4)o3)C2)c1 | 4.4%
51 | Cc1nc(NC(=O)C(C)S(C)(=O)=O)sc1Cc1ccc(F)cc1 (stereo not given) | 4.52%
52 | CC(NCC(=O)N(C)C1CC1)c1ccc(S(C)(=O)=O)c(F)c1 (stereo not given) | 6.27%
53 | CCN(CC)C(=O)CCc1c(C)nc2cc(O)nn2c1C | 0.33%
54 | Cc1ccc(N2CCCC3(CCN(C(=O)NC4CCCC4)C3)C2)nn1 (stereo not given) | -114%
55 | CCO[C@H]1CC[C@H]2[C@H]1OCCN2C(=O)COc1ccccc1 | -94%
56 | COc1ccc(CNC(=O)c2nc3c(s2)CCN(C(C)=O)CC3)cc1 | -76.6%
57 | COCCC(=O)N1CCC2(COCc3cnc(N4CCOCC4)nc32)C1 (stereo not given) | 2.21%
58 | O=C(NCC1CC1)[C@H]1C[C@H]2OCC[C@H]2N(Cc2ccsc2)C1 | 2.47%
59 | CN1CCC(n2nc(CC3CC3)nc2-c2ccc(F)cc2Cl)CC1 | -1.84%
60 | CCNc1ncc(CN(CCN(C)C)Cc2ccc(C)s2)cn1 | -46.1%
61 | Cc1noc(-c2ccc(Oc3cccc(CN4CCCC4)c3F)nc2)n1 | -6.03%
62 | CC(C)CN(Cc1ccc(-n2cncn2)cc1)Cc1ccccn1 | 8.57%
63 | Cc1cc(C)c(C(=O)N2CCCC(O)(CN3CCCC3)C2)cc1C (stereo not given) | 8.4%
64 | CC(C)(C)c1ccn(C2(C(=O)O)CCN(c3ccncc3F)CC2)n1 | -0.423%
65 | COc1ccc(C(=O)N2C[C@@H](CN3CCCC3)[C@@H](CO)C2)c(C)c1 | -7.21%
66 | Cc1ccc(NC2CCCN(C3Cc4ccccc4C3)C2)nn1 (stereo not given) | -2.38%

Row | SMILES | cytotoxicity at 10 µM
67 | Cn1cccc1C(=O)N1CCC2(CC1)c1nc[nH]c1CCN2S(C)(=O)=O | -0.359%
68 | COCCC1(CO)CCCN(CCCc2ccccc2)C1 (stereo not given) | -1.4%
69 | COc1ccc(CCC2CCCN(C(=O)c3cnc(N)nc3C)C2)cc1 (stereo not given) | 1.14%
70 | Cc1nc(N2CCN(C)CC2)ncc1C(=O)N1C[C@@H](C)[C@@](C)(O)C1 | 2.32%
71 | CCO[C@H]1CN(C)C[C@@H]1NC(=O)c1cc(C)nc2c(C)c(C)ccc12 | 1.64%
72 | CN(Cc1cc[nH]n1)C(C(=O)O)c1ccc(Cl)cc1 (stereo not given) | 0.595%
73 | CCCNC(=O)C(C)Oc1ccccc1 (stereo not given) | -6.68%
74 | COc1ccc2c(c1)OCC(CNC(=O)CCc1c(C)n[nH]c1C)C2 (stereo not given) | -48.5%
75 | Nc1cc(C(=O)N2CCCC3(C=Cc4ccccc4O3)CC2)ccn1 (stereo not given) | 13.7%
76 | Cc1cccc2cc(CN3CCCN4CCC[C@H]4C3)c(=O)[nH]c12 | 2.67%
77 | c1ccc(OCCN2CCN(c3ncnc4[nH]ccc34)CC2)cc1 | 8.64%
78 | CCC(Nc1nc(C)nc2c1cnn2C)c1ncnn1CC (stereo not given) | -7.17%
79 | CC(C)OC(=O)c1ccc(Cl)c(NC(=O)NCCN2CCOCC2)c1 | -54.4%
80 | Cc1ncc(C(=O)N2CCCN(Cc3ccccc3F)CC2)c(O)n1 | 0.903%
81 | Cc1cc(C)c2nc(CN3CCC(N4CCOCC4)CC3)cc(O)c2c1 | -0.173%
82 | CN(Cc1cccc2cnccc12)C(=O)CCc1n[nH]c2c1CCCC2 | -7.27%
83 | COCc1cn(C2CCN(C(=O)Cc3ccsc3)CC2)nn1 | -4.2%
84 | Cc1cnn(CCCNC(=O)CCC2CCCCN2C)c1 (stereo not given) | -7.32%
85 | c1ccc(CCn2cc(-c3nc(CN4CCOCC4)no3)nn2)cc1 | 1.85%
86 | Cc1cnn(C(C)C2CC2)c1NC(=O)c1ccncc1 (stereo not given) | -8.48%
87 | Cc1cc(C(=O)N2CCCC(C)C2)ccc1NCc1nc(C2CC2)no1 (stereo not given) | -8.38%
88 | Cc1ncsc1C(=O)NCCNc1ncccn1 | 1.76%

Row | SMILES | cytotoxicity at 10 µM
89 | Cc1noc(C)c1CN(C)C(=O)c1ccc(C(N)=O)nc1 | -4.24%
90 | CCc1nc(C(=O)N2CCN(C)CC2)nn1-c1ccccc1Cl | 2.1%
91 | Cc1nc(CN2CCCC(Cn3cncn3)C2)no1 (stereo not given) | 4.34%
92 | O=C(Cn1cc(-c2ccccc2)cn1)NC(C1CC1)C1CC1 | -5%
93 | CCN(CCNC(=O)c1cccnc1OCCOC)C1CC1 | -0.966%
94 | c1cc2n(n1)CC(CNCc1ccc(OCC3CC3)nc1)CN2 (stereo not given) | -3.97%
95 | Cc1nc(C)c(C(=O)NCCNC(=O)c2ccc(F)cc2F)s1 | -5.55%
96 | COc1ccccc1CCNC(=O)CN1CCCC1c1noc(C)n1 (stereo not given) | -3.81%
97 | CN(C)c1cc2c(nn1)CCN(C(=O)C1CCc3ccccc31)C2 (stereo not given) | -12.2%
98 | CC(=O)Nc1nc(CN2CCCC2c2cnn(C)c2)cs1 (stereo not given) | -11.8%
99 | FC(F)(F)c1ccc(-c2cnc(C3CCCN3)cn2)cc1 (stereo not given) | -1.12%
100 | Cc1occc1C(=O)N1C[C@H](Oc2ccccn2)[C@H]2OCCC[C@H]21 | -110%
101 | CC(C)CC(=O)NC1CC2(CCN(CCF)CC2)Oc2ccccc21 (stereo not given) | 1.08%
102 | CN1C[C@@H]2COC[C@]2(C(=O)NCCc2cccs2)C1 | 8.1%
103 | c1cnc(N2CC[C@@H]3O[C@@H](COCc4cccnc4)CC[C@@H]32)nc1 | 11.2%
104 | COc1ccc(CN2C[C@H]3CCC[C@@H](CN(C)C)[C@H]3C2)cn1 | 4.65%
105 | CC(C)COCC1CN(C(=O)c2cscn2)Cc2ncn(C)c21 (stereo not given) | -109%
106 | Cc1cccc(CN2CCS(=O)(=O)[C@@H]3CCN(C(=O)C4CC4)CC[C@@H]32)n1 | -3.64%
107 | O=C(O)c1c(-c2ccncc2)ncc2c1CCN(CC1CCOC1)C2 (stereo not given) | -100%
108 | COCC1CN(S(=O)(=O)c2ccc(C)cc2)Cc2c1cnn2C (stereo not given) | -5.37%
109 | CN(C)C(=O)CN1CCOCC2(CCN(CC3CCOCC3)CC2)C1 | 8.55%
110 | Cc1nc2c(c(NC(C)C)n1)CCN(C(=O)c1cc[nH]n1)CC2 | 6.71%
